Test results as given in article PMC9931008 (Journal of Food and Drug Analysis, 2022).
Like-named read-outs stand apart in the source and are kept apart here.

What was measured:
[1] = test system: nifedipine oxidation (NFO) activity; type: in vitro ADME, rat; details: rat, probe nifedipine; for IC50: rat hepatic (liver) microsomes, IC50, NFO activity, Liver, ingredient, 10-min NADPH-fortified pre-incubation; for inhibition at 100 µM: rat hepatic and intestinal microsomes
[2] = cited from earlier work; for Cmax: read-out: Cmax levels of plasma, rats orally treated with a single dose of 8 g/kg lyophilized SMS
[3] = rat plasma; nifedipine 3 mg/kg oral; control group (water)
[4] = molecular target: T1, NADPH-P450 reductase (CPR) (Homo sapiens, UniProt P16435); assay: Dialysis experiment, CPR activity; type: in vitro ADME; details: recombinant CYP3A4 system
T1 sequence (P16435 1-677): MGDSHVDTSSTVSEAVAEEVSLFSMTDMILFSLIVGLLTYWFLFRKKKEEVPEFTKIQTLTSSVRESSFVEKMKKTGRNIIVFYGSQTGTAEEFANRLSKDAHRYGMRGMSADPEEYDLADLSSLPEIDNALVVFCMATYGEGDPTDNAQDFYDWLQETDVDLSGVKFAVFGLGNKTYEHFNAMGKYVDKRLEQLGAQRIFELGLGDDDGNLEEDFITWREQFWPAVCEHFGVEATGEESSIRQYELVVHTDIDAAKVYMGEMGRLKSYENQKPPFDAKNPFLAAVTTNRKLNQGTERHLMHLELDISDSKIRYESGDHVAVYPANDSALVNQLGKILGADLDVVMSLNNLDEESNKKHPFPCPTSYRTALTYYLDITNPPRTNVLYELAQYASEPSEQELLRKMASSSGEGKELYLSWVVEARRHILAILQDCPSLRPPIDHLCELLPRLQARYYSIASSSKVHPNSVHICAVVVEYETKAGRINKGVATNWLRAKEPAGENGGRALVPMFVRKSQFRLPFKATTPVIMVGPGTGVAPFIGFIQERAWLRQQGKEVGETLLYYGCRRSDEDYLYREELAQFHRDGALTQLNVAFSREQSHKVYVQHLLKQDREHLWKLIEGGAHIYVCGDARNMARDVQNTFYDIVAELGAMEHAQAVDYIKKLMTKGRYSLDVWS
Method in brief: (§1)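 E. coli membranes co-expressing human CYP3A4 and CPR (20 nM) were incubated 30 min at 37 °C with 3–20 μM test compound and an NADPH-generating system (pH 7.4), with DMSO vehicle controls. They were dialysed (10 kDa) at 4 °C against phosphate/0.1 mM EDTA with three 30-min buffer changes. […] Means of three determinations.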

human CYP3A4 [5] = molecular target: T2, human CYP3A4 (Homo sapiens, UniProt P08684, S18F); assay: Dialysis experiment, remaining NFO activity; type: in vitro ADME; details: 30-min NADPH-fortified pre-incubation
Method in brief: as §1

human CYP3A4 [6] = molecular target: T2, human CYP3A4; type: in vitro ADME; details: for Ratio IC50(+)/IC50(−): IC50 shift after 10-min pre-incubation; for IC50: NFO activity; for Predicted threshold of unbound inhibitor concentration causing a 2-fold AUC increase: high-throughput method from IC50 values
human CYP3A4 [7] = molecular target: T2, human CYP3A4; assay: Time-dependent inactivation kinetics of human CYP3A4; type: in vitro ADME
Method in brief: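 Recombinant CYP3A4 was pre-incubated with NADPH and test compound (DMSO vehicle) for varying times, and residual NFO was measured. K_app is the slope of ln % remaining activity versus time. k_inact and K_I came from nonlinear fit of K_app = k_inact·I/(I+K_I), with double-reciprocal starting values. The partition ratio came from titrating remaining activity after 30-min incubation against inhibitor:CYP3A4 molar ratio. […] Means of three determinations.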

[8] = test system: nifedipine oxidation (NFO) activities in rat hepatic microsomes; type: in vitro ADME; details: read-out: IC50, NFO activity, Liver; ingredient; 10-min NADPH-fortified pre-incubation
[9] = test system: nifedipine oxidation (NFO) activities in rat intestinal microsomes; type: in vitro ADME; details: read-out: IC50, NFO activity, Intestine; ingredient; 10-min NADPH-fortified pre-incubation
[10] = Literature pharmacokinetics of herbal ingredients in rats; type: in vivo; details: SMS once daily, estimated from half-life
[11] = linear regression of double reciprocal plots (r = 0.97)
[12] = nonlinear regression analysis (r = 0.98)
[13] = IC50(+), 10-min NADPH-fortified pre-incubation
[14] = IC50(−), without pre-incubation
[15] = rats treated with 8 g/kg lyophilized SMS

With `COc1cc(C[C@H]2C(=O)OC[C@@H]2Cc2ccc(OC)c(OC)c2)ccc1O` [Arctigenin] the IC50 [1] was over 100 µM and the inhibition at 100 µM [1] was at most 50%.
In the case of `CC(C)=CCC/C(C)=C/COc1c2ccoc2cc2oc(=O)ccc12` [Bergamottin, bergamottin, reference compound], the tmax ([2]; rats) is given as 0.5 h.
In the case of `COC(=O)c1c(C)nc(C)c(C(=O)OC)c1-c1ccccc1[N+](=O)[O-]` [Dehydronifedipine], the “AUC0−t of dehydronifedipine” value [3] is reported as 100 ± 10 ng·h/mL, the “AUC0−∞ of dehydronifedipine” value [3] is reported as 130 ± 10 ng·h/mL and the Cmax of dehydronifedipine [3] is reported as 40 ± 10 ng/mL. The t1/2 of dehydronifedipine [3] was 2.36 ± 0.33 h and the tmax of dehydronifedipine [3] was 0.54 ± 0.10 h.
With `CC(C)=CCC[C@](C)(O[C@@H]1O[C@H](CO[C@@H]2O[C@H](CO)[C@@H](O)[C@H](O)[C@H]2O)[C@@H](O)[C@H](O)[C@H]1O)[C@H]1CC[C@]2(C)[C@@H]1[C@H](O)C[C@@H]1[C@@]3(C)CC[C@H](O[C@@H]4O[C@H](CO)[C@@H](O)[C@H](O)[C@H]4O[C@@H]4O[C@H](CO)[C@@H](O)[C@H](O)[C@H]4O)C(C)(C)[C@@H]3CC[C@]12C` [Ginsenoside Rb1, ginsenoside Rb1] the IC50 [1] was over 100 µM.
For `CC(C)=CCC[C@](C)(O[C@@H]1O[C@H](CO)[C@@H](O)[C@H](O)[C@H]1O)[C@H]1CC[C@]2(C)[C@@H]1[C@H](O)C[C@@H]1[C@@]3(C)CC[C@H](O[C@@H]4O[C@H](CO)[C@@H](O)[C@H](O)[C@H]4O[C@@H]4O[C@H](CO)[C@@H](O)[C@H](O)[C@H]4O)C(C)(C)[C@@H]3CC[C@]12C` [Ginsenoside Rd, ginsenoside Rd], the IC50 [1] was 80.2 ± 33.3 µM.
With `Cc1c(O)c(C)c2c(c1O)C(=O)[C@H](Cc1ccc3c(c1)OCO3)CO2` [Methylophiopogonanone A, methylophiopogonanone A] the “CPR activity before or after dialysis” value [4] was “not affected”, the “inhibition of NFO after dialysis” value (human CYP3A4 [5]) was “could not be restored” and the “Ratio IC50(+)/IC50(−)” value (human CYP3A4 [6]) was 0.48. For the same compound, the IC50 (human CYP3A4 [6]; 10-min NADPH-fortified pre-incubation) was 17.4 ± 2.1 µM, the IC50 (human CYP3A4 [6]; without pre-incubation) was 36.5 ± 7 µM and the “Predicted threshold of unbound inhibitor concentration causing a 2-fold AUC increase” value (human CYP3A4 [6]) was 45.0 nM. The partition ratio (human CYP3A4 [7]; 30 min incubation, molar ratio metabolized per CYP3A4 inactivated) was 54, the turnover number (human CYP3A4 [7]; 30 min incubation, titration of remaining NFO activity) was 55 and the “apparent KI” value (human CYP3A4 [7]; [11]) was 9.1 µM. The kinact (human CYP3A4 [7]; [11]) was 0.058 min⁻¹, the “apparent KI” value (human CYP3A4 [7]; [12]) was 13.3 ± 5.9 µM and the kinact (human CYP3A4 [7]; [12]) was 0.068 ± 0.009 min⁻¹. The “predicted threshold for causing a 2-fold increase in AUC” value (human CYP3A4 [7]; using inhibition constants (inactivation kinetics)) was 79.7 nM, the IC50 [8] was 16.8 ± 2.6 µM and the half-life ([2]; rats treated with Qingzao Jiufei decoction (4.6 g/kg)) was 8 to 9 h. It also gave an IC50 [9] of 11.6 ± 0.7 µM.
Compound `C[C@@H]1CC[C@@]2(OC1)O[C@H]1C[C@H]3[C@@H]4CC=C5C[C@@H](O)C[C@@H](O[C@@H]6O[C@H](C)[C@H](O)[C@H](O[C@@H]7OC[C@@H](O)[C@H](O)[C@H]7O)[C@H]6O[C@@H]6O[C@@H](C)[C@H](O)[C@@H](O)[C@H]6O)[C@]5(C)[C@H]4CC[C@]3(C)[C@H]1[C@@H]2C` [Ophiopogonin D, ophiopogonin D] has an IC50 [8] of over 100 µM and an IC50 [9] of over 100 µM.
With `CC1(C)CCC[C@](C)([C@H]2CC[C@]3(C)[C@@H]2[C@H](O)C[C@@H]2[C@@]4(C)CC[C@H](O)C(C)(C)[C@@H]4[C@@H](O)C[C@]23C)O1` [Panaxatriol, panaxatriol] the IC50 [1] was over 100 µM.
In the case of `CC(C)=CCC[C@](C)(O)[C@H]1CC[C@]2(C)[C@@H]1[C@H](O)C[C@@H]1[C@@]3(C)CC[C@H](O)C(C)(C)[C@@H]3[C@@H](O)C[C@]12C` [Protopanaxatriol, protopanaxatriol], the IC50 [8] is reported as over 100 µM and the IC50 [9] is reported as over 100 µM.
For `C[C@@H]1CC[C@@]2(OC1)O[C@H]1C[C@H]3[C@@H]4CC=C5C[C@@H](O)C[C@@H](O)[C@]5(C)[C@H]4CC[C@]3(C)[C@H]1[C@@H]2C` [Ruscogenin, ruscogenin], the IC50 [1] was over 100 µM and the inhibition at 100 µM [1] was at most 50%.
In the case of `COc1cc2c(c(OC)c1OC)-c1c(cc3c(c1OC)OCO3)CC(C)C(C)C2` (centres unmarked) [Schisandrin B], the IC50 (human CYP3A4 [6]; [13]) is reported as 1.5 ± 0.2 µM, the IC50 (human CYP3A4 [6]; [14]) is reported as 6.1 ± 1.4 µM and the “Ratio IC50(+)/IC50(−)” value (human CYP3A4 [6]) is reported as 0.25. For the same compound, the “Predicted threshold of unbound inhibitor concentration causing a 2-fold AUC increase” value (human CYP3A4 [6]) was 7.69 nM, the tmax ([2]; SMS (8 g/kg)-treated rats) was 1.6 h and the tmax ([2]; Schisandra Fructus extract (5 g/kg)-treated rats) was 4.1 h. For the same compound, the half-life [2, 15] was 7 h, the Cmax [2] was 28.6 nM and the IC50 [9] was 8.9 ± 1.4 µM.
For `COc1cc2c(c(OC)c1OC)-c1c(cc3c(c1OC)OCO3)C[C@H](C)[C@](C)(O)[C@H]2OC(=O)c1ccccc1` [Schisantherin A, schisantherin A], the IC50 (human CYP3A4 [6]; [13]) was 0.06 ± 0.01 µM, the IC50 (human CYP3A4 [6]; [14]) was 0.17 ± 0.05 µM and the “Ratio IC50(+)/IC50(−)” value (human CYP3A4 [6]) was 0.35. The “Predicted threshold of unbound inhibitor concentration causing a 2-fold AUC increase” value (human CYP3A4 [6]) was 0.34 nM, the tmax ([2]; SMS (8 g/kg)-treated rats) was 2.3 h and the half-life [2, 15] was 30 h. For the same compound, the Cmax [2] was 7.1 nM and the “time required for accumulating to reach the steady-state” value [10] was “at least 8 days”.
